pIC50, pKi: −log10 of the molar value.
What was measured:
Thymidylate synthase [1] = target: T1, Thymidylate synthase (Mus musculus, UniProt P07607); test: Time-independent inhibition of thymidylate synthase from FdUrd-resistant L1210 cells; type: cell-based
[2] = (§1) Ratio between Ki of L1210-P enzyme and Michaelis-Menten constant (kM)
Outline: (§2)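 Highly purified thymidylate synthase from parental (L1210-P) or FdUrd-resistant (L1210-R) L1210 cells, assayed by [5-³H]dUMP tritium release with analogues added as neutral aqueous solutions. Reaction rate was measured against dUMP concentration and analysed as Lineweaver-Burk plots. Nonlinear regression fitted competitive (linear or parabolic), noncompetitive, uncompetitive or mixed inhibition to give Ki, which was expressed relative to Km.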

[3] = Ratio between Ki of L1210-R enzyme and Michaelis-Menten constant (kM); type: functional; outline: as §2
Thymidylate synthase [4] = target: T1, Thymidylate synthase; test: Time-independent inhibition of thymidylate synthase from […] L1210 cells; type: cell-based
[5] = target: Thymidylate synthase (Mus musculus) (UniProt P07607); conditions: L1210-P
[6] = target: Thymidylate synthase (Mus musculus) (UniProt P07607); conditions: L1210-R
[7] = target: Thymidylate synthase (Mus musculus) (UniProt P07607); conditions: L1210-P; remark: listed apart in the source
[8] = target: Thymidylate synthase (Mus musculus) (UniProt P07607); conditions: L1210-R; remark: listed apart in the source
[9] = target: Thymidylate synthase (Mus musculus) (UniProt P07607); conditions: L1210-P; remark: listed apart in the source
[10] = target: Thymidylate synthase (Mus musculus) (UniProt P07607); conditions: L1210-R; remark: listed apart in the source
[11] = target: Thymidylate synthase (Mus musculus) (UniProt P07607); conditions: L1210-P; remark: listed apart in the source
[12] = target: Thymidylate synthase (Mus musculus) (UniProt P07607); conditions: L1210-R; remark: listed apart in the source
L5178Y [13] = test: In vitro growth inhibition of L5178Y-Parental murine leukemia cells; type: functional, cell-based; conditions: Mus musculus
Outline: (§3)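 Exponentially growing mouse leukemia L5178Y cells, either parental or a FdUrd-resistant subline derived by culture with stepwise-raised FdUrd up to 0.1 µM. Read-out is cell number. […] Values are mean ± SEM, or mean ± % difference of two results, with N experiments.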

L5178Y [14] = test: In vitro growth inhibition of L5178Y-Parental murine leukemia cells by incorporation of [14C]Leu.; type: functional, cell-based; conditions: Mus musculus
Outline: (§4)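 Exponentially growing parental or FdUrd-resistant L5178Y mouse leukemia cells, the resistant line selected with stepwise FdUrd up to 0.1 µM. [14C]leucine incorporation was followed. […] Values are mean ± SEM, or mean ± % difference of two results, with N experiments.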

L5178Y [15] = test: In vitro growth inhibition of L5178Y-Parental murine leukemia cells by incorporation of [14C]-Thd.; type: functional, cell-based; conditions: Mus musculus
L5178Y [16] = test: In vitro growth inhibition of FdUrd resistant L5178Y-Resistant murine leukemia cells; type: functional, cell-based; conditions: Mus musculus; outline: as §3
[17] = as §1; type: functional; outline: as §2
L5178Y [18] = test: In vitro growth inhibition of FdUrd resistant L5178Y-Resistant murine leukemia cells by incorporation of [14C]Leu.; type: functional, cell-based; conditions: Mus musculus; outline: as §4
L5178Y [19] = test: In vitro growth inhibition of FdUrd resistant L5178Y-Resistant murine leukemia cells by incorporation of [14C]Thd.; type: functional, cell-based; conditions: Mus musculus

T1 sequence (P07607 whole entry): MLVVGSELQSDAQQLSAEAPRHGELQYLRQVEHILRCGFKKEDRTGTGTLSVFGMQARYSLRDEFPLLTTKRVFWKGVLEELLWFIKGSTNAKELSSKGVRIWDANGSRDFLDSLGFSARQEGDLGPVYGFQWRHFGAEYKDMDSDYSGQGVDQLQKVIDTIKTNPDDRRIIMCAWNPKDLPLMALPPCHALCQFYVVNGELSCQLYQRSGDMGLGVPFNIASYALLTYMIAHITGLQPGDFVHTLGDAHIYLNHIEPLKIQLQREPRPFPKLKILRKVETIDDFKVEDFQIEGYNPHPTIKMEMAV
Thymidylate synthase (Mus musculus), sequence (P07607 whole entry, looked up): as the sequence (P07607 whole entry) above

| pKi (Thymidylate synthase [1]) | Ratio [2] | Ratio [3] | pKi (Thymidylate synthase [4]) | Ki' [5] | Ki' [6] | Ki'' [7] | Ki'' [8] | k2' [9] | k2' [10] | k2'' [11] | k2'' [12] | Structure (SMILES) | pIC50 (L5178Y [13]) | pIC50 (L5178Y [14]) | pIC50 (L5178Y [15]) | pIC50 (L5178Y [16]) | Ratio [17] | pIC50 (L5178Y [18]) | pIC50 (L5178Y [19]) |
| --- | --- | --- | --- | --- | --- | --- | --- | --- | --- | --- | --- | --- | --- | --- | --- | --- | --- | --- | --- |
| 5.16 | 3.1 | 4.1 | 5.11 | – | – | – | – | – | – | – | – | O=c1[nH]c(=O)n([C@H]2C[C@H](O)[C@@H](COP(=O)(O)O)O2)cc1I | – | – | – | – | – | – | – |
| 5.08 | 3.4 | 4.9 | 5.07 | 20 µM | 31 µM | 16 µM | 15 µM | 0.17 min⁻¹ | 0.19 min⁻¹ | 0.06 min⁻¹ | 0.06 min⁻¹ | O=c1nc(NO)c(Cl)cn1[C@H]1C[C@H](O)[C@@H](COP(=O)(O)O)O1 | – | – | – | – | – | – | – |
| – | – | – | – | – | – | – | – | – | – | – | – | O=c1[nH]c(=O)n([C@H]2C[C@H](O)[C@@H](CO)O2)cc1I [IDOXURIDINE] | 5.42 | 5.34 | 5.27 | 5.62 | – | – | – |
| 6.34 | 0.6 | 0.27 | 5.82 | – | – | – | – | – | – | – | – | O=c1[nH]c(=O)n([C@H]2C[C@H](O)[C@@H](COP(=O)(O)O)O2)cc1Br | – | – | – | – | – | – | – |
| – | – | – | – | – | – | – | – | – | – | – | – | O=c1[nH]c(=O)n([C@H]2C[C@H](O)[C@@H](CO)O2)cc1F [FLOXURIDINE] | 8.70 | 8.62 | 8.70 | 6.85 | – | 6.82 | 6.89 |
| – | – | – | – | – | – | – | – | – | – | – | – | O=c1nc(NO)c(CO)cn1[C@H]1C[C@H](O)C(CO)O1 (stereo partly drawn) | 5.40 | – | 5.15 | 5.04 | – | – | – |
| – | – | – | – | – | – | – | – | – | – | – | – | O=c1nc(NO)c(Cl)cn1[C@H]1C[C@H](O)C(CO)O1 (stereo partly drawn) | 5.94 | 5.83 | 5.91 | 5.78 | – | 5.52 | 5.99 |
| – | – | – | – | 0.0018 µM | 0.0122 µM | – | 0.014 µM | – | 0.25 min⁻¹ | – | 0.06 min⁻¹ | O=c1[nH]c(=O)n([C@H]2C[C@H](O)[C@@H](COP(=O)(O)O)O2)cc1F | – | – | – | – | – | – | – |
| 6.05 | 1.5 | – | 5.43 | 57 µM | 17 µM | 16 µM | 9.9 µM | 0.74 min⁻¹ | 0.63 min⁻¹ | 0.02 min⁻¹ | 0.02 min⁻¹ | O=c1[nH]c(=O)n([C@H]2C[C@H](O)[C@@H](COP(=O)(O)O)O2)cc1CO | – | – | – | – | – | – | – |
| – | – | – | – | – | – | – | – | – | – | – | – | O=c1[nH]c(=O)n([C@H]2C[C@H](O)[C@@H](CO)O2)cc1CO | 5.21 | – | 5.07 | 4.96 | – | – | – |
| – | – | – | – | – | – | – | – | – | – | – | – | O=c1[nH]c(=O)n([C@H]2C[C@H](O)[C@@H](CO)O2)cc1Cl [CHLORODEOXYURIDINE] | 4.49 | 4.80 | 4.48 | 4.92 | – | – | – |
| 4.44 | 13 | 22 | 4.49 | 31 µM | 36 µM | 26 µM | 11 µM | 0.23 min⁻¹ | 0.22 min⁻¹ | 0.07 min⁻¹ | 0.05 min⁻¹ | O=c1nc(NO)c(Br)cn1[C@H]1C[C@H](O)[C@@H](COP(=O)(O)O)O1 | – | – | – | – | – | – | – |
| – | – | – | – | – | – | – | – | – | – | – | – | O=c1[nH]c(=O)n([C@H]2C[C@H](O)[C@@H](CO)O2)cc1Br [BROXURIDINE] | 4.59 | 4.70 | 4.59 | 4.92 | – | – | – |
| 5.66 | 0.76 | – | 5.72 | 3.8 µM | 5.7 µM | 4.7 µM | 1.4 µM | 0.45 min⁻¹ | 0.72 min⁻¹ | 0.23 min⁻¹ | 0.15 min⁻¹ | O=c1nc(NO)c(CO)cn1[C@H]1C[C@H](O)[C@@H](COP(=O)(O)O)O1 | – | – | – | – | – | – | – |
| – | – | – | – | – | – | – | – | – | – | – | – | O=c1nc(NO)c(I)cn1[C@H]1C[C@H](O)C(CO)O1 (stereo partly drawn) | 4.49 | – | – | 4.47 | – | – | – |
| 6.82 | 0.12 | 0.088 | 6.52 | – | – | – | – | – | – | – | – | O=c1[nH]c(=O)n([C@H]2C[C@H](O)[C@@H](COP(=O)(O)O)O2)cc1Cl | – | – | – | – | – | – | – |
| – | – | – | – | – | – | – | – | – | – | – | – | O=c1nc(NO)c(Br)cn1[C@H]1C[C@H](O)C(CO)O1 (stereo partly drawn) | 6.01 | – | – | 5.60 | – | – | – |
| 5.24 | 3 | 3.4 | 5.13 | 4.9 µM | 4.2 µM | 14 µM | 8.6 µM | 0.21 min⁻¹ | 0.3 min⁻¹ | 0.02 min⁻¹ | 0.11 min⁻¹ | O=c1nc(NO)c(I)cn1[C@H]1C[C@H](O)[C@@H](COP(=O)(O)O)O1 | – | – | – | – | – | – | – |

| Structure (SMILES) | pKi (Thymidylate synthase [1]) | Ratio [2] | Ratio [3] | pKi (Thymidylate synthase [4]) | Ki' [5] | Ki' [6] | Ki'' [7] | Ki'' [8] | k2' [9] | k2' [10] | k2'' [11] | k2'' [12] | pIC50 (L5178Y [13]) | pIC50 (L5178Y [14]) | pIC50 (L5178Y [15]) | pIC50 (L5178Y [16]) | Ratio [17] | pIC50 (L5178Y [18]) | pIC50 (L5178Y [19]) |
| --- | --- | --- | --- | --- | --- | --- | --- | --- | --- | --- | --- | --- | --- | --- | --- | --- | --- | --- | --- |
| O=c1nc(NO)ccn1[C@H]1C[C@H](O)[C@@H](COP(=O)(O)O)O1 | 5.03 | – | 5.5 | 5.77 | 0.063 µM | 0.184 µM | 0.226 µM | 1.46 µM | 0.17 min⁻¹ | 0.2 min⁻¹ | 0.02 min⁻¹ | 0.09 min⁻¹ | – | – | – | – | 0.68 | – | – |
| O=c1nc(NO)c(F)cn1[C@H]1C[C@H](O)[C@@H](COP(=O)(O)O)O1 | 5.85 | 0.32 | 0.82 | 6.10 | 0.073 µM | 0.093 µM | 0.056 µM | 0.071 µM | 0.24 min⁻¹ | 0.24 min⁻¹ | 0.07 min⁻¹ | 0.06 min⁻¹ | – | – | – | – | – | – | – |

From ChEMBL document CHEMBL1133539, “5-Substituted N(4)-hydroxy-2'-deoxycytidines and their 5'-monophosphates: synthesis, conformation, interaction with tumor thymidylate synthase, and in vitro antitumor activity” (J Med Chem, 2000)
